The target in assay [1] is T1, Kelch-like ECH-associated protein 1 (Homo sapiens, UniProt Q14145). The experiment in a line: Binding affinity to KEAP1 (unknown origin) by surface plasmon resonance analysis. An outline of the steps: (§1)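 Keap1 Kelch domain immobilized covalently on a biosensor chip. Compounds injected as two-fold serial dilutions (7–8 concentrations), with blank-injection and reference-surface subtraction. Kd from steady-state affinity: equilibrium response at end of injection plotted against concentration and fitted to a 1:1 Langmuir isotherm. For very slowly dissociating binders, single-concentration or OneStep gradient injections were fitted globally to a 1:1 kinetic model to give ka, kd and Kd.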
Background: SPR reads the build-up and loss of mass on a sensor chip optically.

Assay [2] addresses T1, Kelch-like ECH-associated protein 1. The experiment in a line: Inhibition of […]-LDEETGEFL-NH2 binding to recombinant human KEAP1 Kelch domain (321 to 609 residues) expressed in Escherichia coli BL21 (DE3) measured after 10 to 15 mins by fluorescence polarization assay. A general note: Fluorescence polarisation rises when a labelled molecule tumbles more slowly, as on binding a larger partner.

The target of assay [3] is Kelch-like ECH-associated protein 1 (Mus musculus) (UniProt Q9Z2X8). The experiment in a line: Binding affinity to Keap1 in mouse Hepa1c1c7 cells assessed as reduction in Keap1 interaction by measuring induction of NQO1 activity at 1 to 10 uM measured after 24 hrs. It is filed as cell-based.
For assay [4], the target named is T1, Kelch-like ECH-associated protein 1. The experiment in a line: Binding affinity to recombinant human KEAP1 Kelch domain (321 to 609 residues) expressed in Escherichia coli BL21 (DE3) by surface plasmon resonance analysis.
Assay [5] shares this target. The experiment in a line: Binding affinity to recombinant human KEAP1 Kelch domain (321 to 609 residues) expressed in Escherichia coli BL21 (DE3) assessed as thermal stabilization by sypro orange dye based thermal shift assay.
The nature of assay [6]: Redox cycling activity of the compound assessed as H2O2 production measured after 15 mins in presence of TCEP by phenol red reagent based horseradish peroxidase coupled assay.
Assay [7] deals with T1, Kelch-like ECH-associated protein 1. The experiment in a line: Binding affinity to recombinant human KEAP1 Kelch domain (321 to 609 residues) expressed in Escherichia coli BL21 (DE3) assessed as dissociation rate constant up to 1 uM by surface plasmon resonance analysis. The method in brief: as §1
The target is the same in assay [8]. The experiment in a line: Inhibition of TAMRA-labeled AFFAQLQLDEETGEFL binding to recombinant human KEAP1 Kelch domain (321 to 609 residues) measured after 1 hr by fluorescence polarization assay.
The target is the same in assay [9].
Assay [10] deals with Kelch-like ECH-associated protein 1 (Mus musculus) (UniProt Q9Z2X8). As to the kind of experiment: Binding affinity to Keap1 in mouse Hepa1c1c7 cells assessed as reduction in Keap1 interaction by measuring induction of NQO1 activity measured after 24 hrs. It is filed as cell-based.
Assay [11] addresses T1, Kelch-like ECH-associated protein 1. As to the kind of experiment: Binding affinity to recombinant human KEAP1 Kelch domain (321 to 609 residues) expressed in Escherichia coli BL21 (DE3) assessed as association rate constant up to 1 uM by surface plasmon resonance analysis. An outline of the steps: as §1

Activity calls are given as the source filed them. No cut-off for these calls is given here. Bounds are passed on as bounds.

T1 sequence (Q14145 whole entry, the tested form may be a part): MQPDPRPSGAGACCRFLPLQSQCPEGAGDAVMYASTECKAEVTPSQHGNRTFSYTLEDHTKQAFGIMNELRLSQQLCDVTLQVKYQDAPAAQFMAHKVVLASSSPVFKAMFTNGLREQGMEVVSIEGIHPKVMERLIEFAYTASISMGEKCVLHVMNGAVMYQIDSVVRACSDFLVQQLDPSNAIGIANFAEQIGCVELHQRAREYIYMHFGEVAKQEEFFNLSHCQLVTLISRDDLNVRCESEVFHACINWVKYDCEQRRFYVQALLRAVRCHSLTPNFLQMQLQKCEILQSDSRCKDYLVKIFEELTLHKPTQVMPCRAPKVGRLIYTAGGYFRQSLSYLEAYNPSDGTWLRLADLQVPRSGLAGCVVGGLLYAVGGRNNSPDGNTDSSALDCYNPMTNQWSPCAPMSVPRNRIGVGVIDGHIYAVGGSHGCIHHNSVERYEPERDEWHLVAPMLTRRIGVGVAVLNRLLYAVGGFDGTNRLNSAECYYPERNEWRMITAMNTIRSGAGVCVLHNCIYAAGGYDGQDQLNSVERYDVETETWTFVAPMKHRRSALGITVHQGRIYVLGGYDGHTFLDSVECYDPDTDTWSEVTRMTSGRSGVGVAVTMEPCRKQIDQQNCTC
Chain of Kelch-like ECH-associated protein 1 (Mus musculus) (Q9Z2X8 whole entry, the tested form may be a part): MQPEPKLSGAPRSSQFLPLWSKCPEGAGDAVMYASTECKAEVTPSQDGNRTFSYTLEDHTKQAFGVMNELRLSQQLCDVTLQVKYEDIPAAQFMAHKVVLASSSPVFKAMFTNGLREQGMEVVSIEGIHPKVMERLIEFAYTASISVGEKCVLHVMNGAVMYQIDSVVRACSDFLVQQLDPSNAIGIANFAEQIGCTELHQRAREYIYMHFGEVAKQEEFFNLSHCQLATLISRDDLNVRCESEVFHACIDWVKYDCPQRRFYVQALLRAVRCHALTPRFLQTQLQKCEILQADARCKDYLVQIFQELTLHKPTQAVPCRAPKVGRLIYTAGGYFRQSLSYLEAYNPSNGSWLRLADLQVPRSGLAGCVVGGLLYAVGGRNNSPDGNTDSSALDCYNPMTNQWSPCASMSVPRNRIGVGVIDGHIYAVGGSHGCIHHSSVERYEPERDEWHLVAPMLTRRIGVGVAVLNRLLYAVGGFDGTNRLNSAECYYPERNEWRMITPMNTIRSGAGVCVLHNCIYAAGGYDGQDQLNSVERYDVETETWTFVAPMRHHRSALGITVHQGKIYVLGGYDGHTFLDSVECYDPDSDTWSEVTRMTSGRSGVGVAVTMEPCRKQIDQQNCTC

As to `O=C(O)COc1cccc(CNC(=O)Nc2nnc(-c3ccco3)o2)c1`, the results for the Kd in assay [1] and in [4] were 100 to 1000 µM and at most 582 µM, respectively. Further, the Ki (usually the equilibrium dissociation constant of an inhibitor or competing ligand from its target) in [2] is at most 800 µM. Besides, the result in assay [3] and in [6] was inactive. The EC50 (in general, the midpoint of the concentration-response curve) in [5] was at most 800 µM.
Regarding `CCCCC1CCCN1C(=O)[C@@H]1CCC[C@H](c2cccc(-n3ncc(C(=O)O)c3C3CC3)c2)C1` (relative stereo), the koff (as a rule, the first-order rate constant of dissociation) in assay [7] is 0.00226 s⁻¹. The IC50 (commonly the concentration that gives 50% inhibition) in [8] turned out to be 0.063 µM. Moreover, in assay [2], the Ki came to 0.013 µM. The dissociation constant Kd (commonly the concentration at which binding is half-saturated) in [4] is 0.019 µM. Also, the ΔTm (commonly the shift of the melting midpoint relative to a reference) in assay [9] was found to be 19 °C. For the same molecule, the EC50 in [5] was found to be 10 µM. The Activity result in assay [10] is “Dose-dependent effect”. In addition, the Ka in assay [11] is 1.16 ×10⁵ /M/s. The outcome in [6] was inactive.

Values taken from ChEMBL document CHEMBL4373719, “A Comparative Assessment Study of Known Small-Molecule Keap1-Nrf2 Protein-Protein Interaction Inhibitors: Chemical Synthesis, Binding Properties, and Cellular Activity” (J Med Chem, 2019).
